Results taken from ChEMBL document CHEMBL1177765, “Synthesis and biological evaluation of new cytotoxic azanaphthoquinone pyrrolo-annelated derivatives” (Bioorg Med Chem Lett, 2010).
In brackets after ≈: the same amount, converted by molar mass. Activity calls are given as the source filed them. The rule behind the calls is not given here.

Legend:
SK-OV-3 [1] = assay: Cytotoxicity against human SKOV3 cells after 48 hrs by XTT assay; type: functional, cell-based; conditions: SK-OV-3, 48 h
Summary of the method: (§1)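 XTT assay of cell proliferation after 48 h exposure. EC50 is the concentration giving 50% inhibition, fitted by nonlinear regression to data from at least two independent assays.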

[2] = Cytotoxicity against human RKOp27 cells after 48 hrs by XTT assay; type: functional, cell-based; conditions: RKOp27, 48 h; summary of the method: as §1
NCI-H460 [3] = assay: Cytotoxicity against human NCI-H460 cells after 48 hrs by XTT assay; type: functional, cell-based; conditions: NCI-H460, 48 h; summary of the method: as §1
SF-268 [4] = assay: Cytotoxicity against human SF268 cells after 48 hrs by XTT assay; type: functional, cell-based; conditions: SF-268, 48 h; summary of the method: as §1
[5] = Cytotoxicity against human KB/HeLa cells after 48 hrs by XTT assay; type: functional, cell-based; summary of the method: as §1
[6] = Cytotoxicity against human RKOp27IND cells after 48 hrs by XTT assay; type: functional, cell-based
NCI-H460 [7] = assay: Cytotoxicity against human NCI-H460 cells at 3.16 ug/mL after 48 hrs by XTT assay; type: functional; conditions: NCI-H460, 48 h
[8] = Cytotoxicity against human KB/HeLa cells at 3.16 ug/mL after 48 hrs by XTT assay; type: functional
SF-268 [9] = assay: Cytotoxicity against human SF268 cells at 3.16 ug/mL after 48 hrs by XTT assay; type: functional; conditions: SF-268, 48 h
[10] = Cytotoxicity against human RKOp27IND cells at 3.16 ug/mL after 48 hrs by XTT assay; type: functional
[11] = Cytotoxicity against human RKOp27 cells at 3.16 ug/mL after 48 hrs by XTT assay; type: functional; conditions: RKOp27, 48 h
SK-OV-3 [12] = assay: Cytotoxicity against human SKOV3 cells at 3.16 ug/mL after 48 hrs by XTT assay; type: functional; conditions: SK-OV-3, 48 h
[13] = Cell cycle arrest in human RKOp27IND cells assessed as accumulation at G2/M phase; type: functional, cell-based
Nucleic Acid = assay: Binding affinity to DNA at 125 uM; type: nucleic-acid assay
Summary of the method: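 UV-absorbance DNA intercalation assay. Stocks up to 5 mM were made in 5% (v:v) DMSO or methanol, then diluted stepwise in pH 7 buffer (5 mM NaH2PO4, 5 mM Na2HPO4, 70 mM NaCl) to give absorbance maximum about 1–2. Spectra were read from 350 to 600 nm with or without 2 mg/ml calf thymus DNA. Acridine orange was the reference.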

[14] = Cell cycle arrest in human RKOp27 cells assessed as accumulation at G2/M phase; type: functional, cell-based

For CN(C)CCCn1ccc2c1C(=O)c1cncnc1C2=O, the EC50 (SK-OV-3 [1]) was 0.452 µg/mL (≈ 1.59 µM), the EC50 [2] was 0.246 µg/mL (≈ 0.865 µM) and the EC50 (NCI-H460 [3]) was 0.177 µg/mL (≈ 0.623 µM). The EC50 (SF-268 [4]) was 0.198 µg/mL (≈ 0.696 µM), the EC50 [5] was 0.28 µg/mL (≈ 0.985 µM) and the EC50 [6] was 0.44 µg/mL (≈ 1.55 µM).
Molecule CN(C)CCCn1ccc2c1C(=O)c1nccnc1C2=O has an inhibition at 3.16 µg/mL (NCI-H460 [7]) of less than 50%, an inhibition at 3.16 µg/mL [8] of less than 50% and an inhibition at 3.16 µg/mL (SF-268 [9]) of less than 50%. The inhibition at 3.16 µg/mL [10] was less than 50%, the inhibition at 3.16 µg/mL [11] was less than 50% and the inhibition at 3.16 µg/mL (SK-OV-3 [12]) was less than 50%.
CN(C)CCn1ccc2c1C(=O)c1ccncc1C2=O showed an EC50 (SK-OV-3 [1]) of 3 µg/mL (≈ 11.1 µM), an EC50 [2] of 3 µg/mL (≈ 11.1 µM) and an EC50 (NCI-H460 [3]) of 3 µg/mL (≈ 11.1 µM). The EC50 (SF-268 [4]) was 3 µg/mL (≈ 11.1 µM), the EC50 [5] was 3 µg/mL (≈ 11.1 µM) and the EC50 [6] was 3 µg/mL (≈ 11.1 µM).
CN(C)CCn1ccc2c1C(=O)c1cncnc1C2=O showed an EC50 (SK-OV-3 [1]) of 0.239 µg/mL (≈ 0.884 µM), an EC50 [2] of 0.173 µg/mL (≈ 0.64 µM) and an EC50 (NCI-H460 [3]) of 0.082 µg/mL (≈ 0.303 µM). The EC50 (SF-268 [4]) was 0.107 µg/mL (≈ 0.396 µM), the Activity [13] was “inactive” and the EC50 [5] was 0.173 µg/mL (≈ 0.64 µM). For the same molecule, the Activity (Nucleic Acid) was “inactive”, the EC50 [6] was 0.377 µg/mL (≈ 1.39 µM) and the Activity [14] was “inactive”.
Work on CN(C)CCn1ccc2c1C(=O)c1cccnc1C2=O yielded an inhibition at 3.16 µg/mL (NCI-H460 [7]) of less than 50%, an inhibition at 3.16 µg/mL [8] of less than 50% and an inhibition at 3.16 µg/mL (SF-268 [9]) of less than 50%. The inhibition at 3.16 µg/mL [10] was less than 50%, the inhibition at 3.16 µg/mL [11] was less than 50% and the inhibition at 3.16 µg/mL (SK-OV-3 [12]) was less than 50%.
CN(C)CCCn1ccc2c1C(=O)c1ccncc1C2=O gave an EC50 (SK-OV-3 [1]) of 3 µg/mL (≈ 10.6 µM), an EC50 [2] of 3 µg/mL (≈ 10.6 µM) and an EC50 (NCI-H460 [3]) of 3 µg/mL (≈ 10.6 µM). It also gave an EC50 (SF-268 [4]) of 3 µg/mL (≈ 10.6 µM), an EC50 [5] of 3 µg/mL (≈ 10.6 µM) and an EC50 [6] of 3 µg/mL (≈ 10.6 µM).
Molecule CN(C)CCn1ccc2c1C(=O)c1nccnc1C2=O has an EC50 (SK-OV-3 [1]) of 3 µg/mL (≈ 11.1 µM), an EC50 [2] of 1.19 µg/mL (≈ 4.42 µM) and an EC50 (NCI-H460 [3]) of 1.12 µg/mL (≈ 4.15 µM). It also gave an EC50 (SF-268 [4]) of 2.7 µg/mL (≈ 9.99 µM), an EC50 [5] of 1.37 µg/mL (≈ 5.06 µM) and an EC50 [6] of 2.97 µg/mL (≈ 11 µM).
In the case of CN(C)CCCn1ccc2c1C(=O)c1ncccc1C2=O, the inhibition at 3.16 µg/mL (NCI-H460 [7]) is reported as less than 50%, the inhibition at 3.16 µg/mL [8] is reported as less than 50% and the inhibition at 3.16 µg/mL (SF-268 [9]) is reported as less than 50%. For the same molecule, the inhibition at 3.16 µg/mL [10] was less than 50%, the inhibition at 3.16 µg/mL [11] was less than 50% and the inhibition at 3.16 µg/mL (SK-OV-3 [12]) was less than 50%.
CN(C)CCn1ccc2c1C(=O)c1ncccc1C2=O showed an inhibition at 3.16 µg/mL (NCI-H460 [7]) of less than 50%, an inhibition at 3.16 µg/mL [8] of less than 50% and an inhibition at 3.16 µg/mL (SF-268 [9]) of less than 50%. For the same molecule, the inhibition at 3.16 µg/mL [10] was less than 50%, the inhibition at 3.16 µg/mL [11] was less than 50% and the inhibition at 3.16 µg/mL (SK-OV-3 [12]) was less than 50%.
CN(C)CCCn1ccc2c1C(=O)c1cccnc1C2=O showed an inhibition at 3.16 µg/mL (NCI-H460 [7]) of less than 50%, an inhibition at 3.16 µg/mL [8] of less than 50% and an inhibition at 3.16 µg/mL (SF-268 [9]) of less than 50%. For the same molecule, the inhibition at 3.16 µg/mL [10] was less than 50%, the inhibition at 3.16 µg/mL [11] was less than 50% and the inhibition at 3.16 µg/mL (SK-OV-3 [12]) was less than 50%.
